Ki, solubility and inhibition data for 12 molecules are collected here from ChEMBL document CHEMBL1124811, “Cyclic hexapeptide oxytocin antagonists. Potency-, selectivity-, and solubility-enhancing modifications” (J Med Chem, 1990).

Values after ≈ are worked out from the molar mass of the structure shown. Non-standard residues stand in square brackets, D forms with d. Residues, ends and D or L forms follow the SMILES beside them. Piz(1,6-dehydro) = O=C(O)[C@@H]1CCC=NN1; dPiz(1,6-dehydro) = O=C(O)[C@H]1CCC=NN1; dNMeF = CN[C@H](Cc1ccccc1)C(=O)O; Pip = O=C(O)[C@@H]1CCCCN1; dPip = O=C(O)[C@H]1CCCCN1; Orn = NCCC[C@H](N)C(=O)O

Data set [1] concerns the target T1, Oxytocin receptor (Rattus norvegicus, UniProt P70536).
T1 sequence (P70536 whole entry): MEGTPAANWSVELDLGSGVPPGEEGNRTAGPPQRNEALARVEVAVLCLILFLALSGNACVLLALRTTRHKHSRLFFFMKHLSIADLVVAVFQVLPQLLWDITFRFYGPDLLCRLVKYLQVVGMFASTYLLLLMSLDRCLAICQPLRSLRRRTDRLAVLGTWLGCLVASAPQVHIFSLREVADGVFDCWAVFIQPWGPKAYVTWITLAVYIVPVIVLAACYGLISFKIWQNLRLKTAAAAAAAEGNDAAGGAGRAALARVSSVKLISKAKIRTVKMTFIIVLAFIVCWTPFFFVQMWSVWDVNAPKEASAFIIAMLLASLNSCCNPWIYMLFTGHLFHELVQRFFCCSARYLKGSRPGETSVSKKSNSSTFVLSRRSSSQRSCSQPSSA
The data set can be described thus: Inhibition of [3H]- oxytocin binding to rat uterine Oxytocin receptor. The method, boiled down:
(§1)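 Radioligand competition binding. Ki derived from IC50 values from competition curves; reported as group means ± SEM of three or more replicate determinations unless noted otherwise.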

The target of data set [2] is Vasopressin V1 receptor (Rattus norvegicus, UniProt P48974+P30560). The data set can be described thus: Inhibition of [3H]arginine vasopressin binding to rat liver Vasopressin V1 receptor. The method, boiled down: as §1
Data set [3] concerns the target Vasopressin V2 receptor (Rattus norvegicus, UniProt Q00788). The data set can be described thus: Inhibition of [3H]arginine vasopressin binding to rat kidney medulla Vasopressin V2 receptor. In short, it runs like this:
as §1

Data set [4] in a line: Solubility at 25 degree C and pH of 7.0. Conditions: pH 7; read-out: S. The format is physicochemical.
Data set [5] is described as follows: Solubility at 25 degree C and pH of 5.0. Conditions: pH 5; read-out: S. The data set is classed as physicochemical.
The nature of data set [6]: Solubility at 25 degree C and pH of 10.8. The format is physicochemical. As to conditions: pH 10.8; read-out: S.
A short description of data set [7]: Solubility at 25 degree C and pH of 7.4. The data set is classed as physicochemical. Conditions: pH 7.4; read-out: S.
The target of data set [8] is T2, Oxytocin receptor (Rattus norvegicus) (UniProt P70536).
T2 sequence (whole entry): T1 sequence (P70536 whole entry)
The data set is described as follows: Inhibition of binding of [3H]- oxytocin to rat uterine Oxytocin receptor. As to conditions: concentration not given here. In short, it runs like this: as §1

In data set [9] the target is Vasopressin V1 receptor (Rattus norvegicus) (UniProt P48974+P30560). The data set can be described thus: Inhibition of binding of [3H]-arginine vasopressin to rat liver Vasopressin V1 receptor at a concentration of 10000 nM.
Data set [10] concerns the target Vasopressin V2 receptor (Rattus norvegicus) (UniProt Q00788). The data set is described as follows: Inhibition of binding of [3H]-arginine vasopressin to rat kidney medulla Vasopressin V2 receptor at a concentration of 10000 nM.

Chain of Vasopressin V2 receptor (Q00788 whole entry): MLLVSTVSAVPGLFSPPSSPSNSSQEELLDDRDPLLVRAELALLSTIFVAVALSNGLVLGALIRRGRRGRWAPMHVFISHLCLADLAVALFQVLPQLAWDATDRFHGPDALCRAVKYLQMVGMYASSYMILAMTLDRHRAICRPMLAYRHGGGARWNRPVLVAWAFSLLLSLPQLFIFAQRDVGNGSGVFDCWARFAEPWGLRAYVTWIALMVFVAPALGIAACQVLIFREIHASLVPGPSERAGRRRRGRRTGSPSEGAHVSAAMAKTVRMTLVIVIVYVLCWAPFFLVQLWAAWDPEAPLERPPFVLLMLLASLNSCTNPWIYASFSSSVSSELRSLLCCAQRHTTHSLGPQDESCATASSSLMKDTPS
Chain of Vasopressin V1 receptor (Rattus norvegicus) (P30560 whole entry, looked up): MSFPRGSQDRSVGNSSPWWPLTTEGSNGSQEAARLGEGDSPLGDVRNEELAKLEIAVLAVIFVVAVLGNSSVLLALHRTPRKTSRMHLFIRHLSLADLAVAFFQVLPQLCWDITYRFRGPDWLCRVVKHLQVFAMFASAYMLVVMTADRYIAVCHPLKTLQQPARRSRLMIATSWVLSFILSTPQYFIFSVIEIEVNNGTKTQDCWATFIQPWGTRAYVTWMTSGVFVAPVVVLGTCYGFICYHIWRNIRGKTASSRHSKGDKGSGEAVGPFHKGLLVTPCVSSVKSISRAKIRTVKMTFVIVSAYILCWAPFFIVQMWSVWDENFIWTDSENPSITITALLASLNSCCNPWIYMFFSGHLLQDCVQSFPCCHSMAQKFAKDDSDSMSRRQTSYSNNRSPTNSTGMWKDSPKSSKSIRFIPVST
Chain of Vasopressin V1 receptor (Rattus norvegicus) (P48974 whole entry, looked up): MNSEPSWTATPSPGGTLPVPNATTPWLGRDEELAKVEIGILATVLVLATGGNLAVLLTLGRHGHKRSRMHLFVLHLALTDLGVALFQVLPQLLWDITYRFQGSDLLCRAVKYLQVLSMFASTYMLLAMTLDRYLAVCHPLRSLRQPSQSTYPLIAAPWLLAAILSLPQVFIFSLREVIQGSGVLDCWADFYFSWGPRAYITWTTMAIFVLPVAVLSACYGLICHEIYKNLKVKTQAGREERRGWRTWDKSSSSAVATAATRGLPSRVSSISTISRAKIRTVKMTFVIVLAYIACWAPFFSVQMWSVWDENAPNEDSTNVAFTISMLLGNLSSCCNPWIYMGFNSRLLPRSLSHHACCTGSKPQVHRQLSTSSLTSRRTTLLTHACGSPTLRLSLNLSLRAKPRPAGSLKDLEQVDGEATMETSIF
Chain of Vasopressin V2 receptor (Rattus norvegicus) (Q00788 whole entry): as the sequence (Q00788 whole entry) above

For `CC[C@H](C)[C@@H]1NC(=O)[C@@H](Cc2ccccc2)NC(=O)[C@@H]2CCCN2C(=O)[C@@H](C)N(C)C(=O)[C@@H]2CCCCN2C(=O)[C@H]2CCCCN2C1=O`, the Ki is 490 nM in data set [1], more than 10000 nM in data set [2] and more than 10000 nM in data set [3].
As to `CCOc1ccc(C[C@H]2NC(=O)[C@@H]3CCCN3C(=O)[C@@H](Cc3ccccc3)N(C)C(=O)[C@@H]3CCCCN3C(=O)[C@H]3CCCCN3C(=O)[C@H]([C@@H](C)CC)NC2=O)cc1` (cyclo(I[dPip][Pip][dNMeF]P[dY](Et))), the Ki in data set [1] worked out at 49 nM; in data set [2], 20000 nM; in data set [3], 250 nM.
Turning to `CC[C@H](C)[C@@H]1NC(=O)[C@@H](Cc2c[nH]c3ccccc23)NC(=O)[C@@H]2CCCN2C(=O)[C@@H](Cc2ccccc2)N(C)C(=O)[C@H](CCCN)NC(=O)[C@H]2CCCCN2C1=O` (cyclo(I[dPip][Orn][dNMeF]P[dW])), the Ki in data set [1] came to 49 nM; in data set [2] it was 1000 nM; in data set [3] it was 500 nM.
In data set [1], `CC[C@H](C)[C@@H]1NC(=O)[C@@H](Cc2ccccc2)NC(=O)[C@@H]2CCCN2C(=O)[C@@H](Cc2ccccc2)N(C)C(=O)[C@@H]2CCC=NN2C(=O)[C@H]2CCC=NN2C1=O` (cyclo(I[dPiz(1,6-dehydro)][Piz(1,6-dehydro)][dNMeF]P[dF])) came in with a Ki of 7.3 nM. The solubility in data set [4] was found to be 68 µg/mL (≈ 92 µM).
Take `CC[C@H](C)[C@@H]1NC(=O)[C@@H](Cc2c[nH]c3ccccc23)NC(=O)[C@@H]2CCCN2C(=O)[C@@H](Cc2c[nH]cn2)NC(=O)[C@@H]2CCCCN2C(=O)[C@H]2CCCCN2C1=O` (cyclo(I[dPip][Pip][dH]P[dW])): the figures for the Ki in data set [2] and in data set [3] were 2200 nM and 1800 nM, respectively. The solubility in data set [5] worked out at 2000 µg/mL (≈ 2650 µM); in data set [6], 110 µg/mL (≈ 146 µM).
On to `CC[C@H](C)[C@@H]1NC(=O)[C@@H](Cc2c[nH]c3ccccc23)NC(=O)[C@@H]2CCCN2C(=O)[C@@H](Cc2ccccc2)N(C)C(=O)[C@@H]2CCCCN2C(=O)[C@H]2CCCCN2C1=O` (cyclo(I[dPip][Pip][dNMeF]P[dW])), for which the Ki in data set [1] is 8.1 nM; in data set [2] it was 3500 nM; in [3], 260 nM.
Consider `CC[C@H](C)[C@@H]1NC(=O)[C@@H](Cc2ccccc2)NC(=O)[C@@H]2CCCN2C(=O)[C@@H](Cc2ccccc2)N(C)C(=O)[C@@H]2CCCCN2C(=O)[C@H]2CCCCN2C1=O`, for which the solubility in data set [7] came out at 2 µg/mL (≈ 2.7 µM). Moreover, the Ki in data set [1] stood at 83 nM; in [2] it was 890 nM; in data set [3] it was 1600 nM.
Turning to `CC[C@H](C)[C@@H]1NC(=O)[C@@H](Cc2ccc3ccccc3c2)NC(=O)[C@@H]2CCCN2C(=O)[C@@H](Cc2c[nH]cn2)NC(=O)[C@@H]2CCCCN2C(=O)[C@H]2CCCCN2C1=O`, the Ki in data set [1] was 1.6 nM; in data set [2], 760 nM; in data set [3] it was 320 nM.
As for `CC[C@H](C)[C@@H]1NC(=O)[C@@H](Cc2ccccc2)NC(=O)[C@@H]2CCCN2C(=O)[C@@H](Cc2ccccc2)N(C)C(=O)[C@@H]2CCCN2C(=O)[C@H]2CCCN2C1=O` (cyclo([dNMeF]P[dF]I[dP]P)), the Ki came to 1400 nM in [1], 9300 nM in data set [2] and 33000 nM in [3].
With `CC[C@H](C)[C@@H]1NC(=O)[C@@H](Cc2ccccc2)NC(=O)[C@@H]2CCCN2C(=O)[C@@H](Cc2ccccc2)NC(=O)[C@@H]2CCCCN2C(=O)[C@H]2CCCCN2C1=O` (cyclo(I[dPip][Pip][dF]P[dF])), the Ki turned out to be 140 nM in [1], 1600 nM in data set [2] and 4500 nM in [3].
On to `CC[C@H](C)[C@@H]1NC(=O)[C@@H](C)NC(=O)[C@@H]2CCCN2C(=O)[C@@H](Cc2ccccc2)NC(=O)[C@@H]2CCCCN2C(=O)[C@H]2CCCCN2C1=O` (cyclo(I[dPip][Pip][dF]P[dA])), for which the inhibition in [8] was determined as 0%; in [9], 0%; in data set [10] it was 4%.
Regarding `C[C@@H]1NC(=O)[C@@H](Cc2ccccc2)NC(=O)[C@@H]2CCCN2C(=O)[C@@H](Cc2ccccc2)N(C)C(=O)[C@@H]2CCCCN2C(=O)[C@H]2CCCCN2C1=O` (cyclo(A[dPip][Pip][dNMeF]P[dF])), the figures for the Ki in data set [1], in data set [2] and in data set [3] were 12000 nM, more than 30000 nM and more than 30000 nM, respectively.
